Measurements as given in ChEMBL document CHEMBL1145384, “Novel C-6 fluorinated acyclic side chain pyrimidine derivatives: synthesis, (1)H and (13)C NMR conformational studies, and antiviral and cytostatic evaluations” (J Med Chem, 2007).
Active and inactive are the calls of the source. The calls are words filed in the database; no cut-off is given here.

Assays:
[1] = system: Mammalian orthoreovirus 1; assay: Antiviral activity against reovirus1 virus in Vero cells assessed as reduction of virus plaque formation after 7 days; format: functional, organism-based; details: Mammalian orthoreovirus 1, Vero, 168 h
L1210 = assay: Growth inhibition of mouse L1210 cells after 72 hrs by MTT assay; format: functional, cell-based; details: L1210, 72 h
Human alphaherpesvirus 3 [2] = assay: Antiviral activity against thymidine kinase deficient Varicella-Zoster virus 07/1 assessed as reduction of plaque formation; format: functional, organism-based; details: Human alphaherpesvirus 3, 07/1
Summary of the method: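 Plaque reduction assay in HEL cells against TK+ (OKA) and TK- (07/1) VZV strains; virus input 100 PFU; EC50 as concentration giving 50% plaque reduction.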

Human respirovirus 3 = assay: Antiviral activity against parainfluenza 3 virus in Vero cells assessed as reduction of virus plaque formation after 7 days; format: functional, organism-based; details: Human respirovirus 3, Vero, 168 h
SW-620 = assay: Growth inhibition of SW620 cells after 72 hrs by MTT assay; format: functional, cell-based; details: Homo sapiens, SW-620, 72 h
Summary of the method: (§1)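 Tumor lines grown as monolayers in DMEM with 10% FBS, 2 mM L-glutamine and penicillin. Freshly diluted compounds added, solvent tested at matching concentrations; after 72 h growth measured by MTT. IC50 obtained by linear regression of concentrations bracketing 50% growth; mean of three separate experiments.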

HeLa = assay: Growth inhibition of HeLa cells after 72 hrs by MTT assay; format: functional, cell-based; details: Homo sapiens; summary of the method: as §1
MCF7 = assay: Growth inhibition of MCF7 cells after 72 hrs by MTT assay; format: functional, cell-based; details: Homo sapiens, MCF7, 72 h; summary of the method: as §1
Punta Toro virus = assay: Antiviral activity against Punta Toro virus in Vero cells assessed as reduction of virus plaque formation after 7 days; format: functional, organism-based; details: 168 h
Coxsackievirus B4 = assay: Antiviral activity against coxsackie B4 virus in HeLa cells assessed as reduction of virus plaque formation after 7 days; format: functional, organism-based; details: Enterovirus B, 168 h
Human alphaherpesvirus 3 [3] = assay: Antiviral activity against thymidine kinase expressing Varicella-Zoster virus OKA assessed as reduction of plaque formation; format: functional, organism-based; details: Human alphaherpesvirus 3, OKA
WI-38 = assay: Growth inhibition of human WI38 fibroblasts at 0.1 uM after 72 hrs by MTT assay; format: functional, cell-based
Human betaherpesvirus 5 [4] = assay: Antiviral activity against human cytomegalovirus Davis in HEL cells assessed as reduction of plaque formation after 7days; format: functional, organism-based; details: Human betaherpesvirus 5, Davis, 168 h
Summary of the method: (§2)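 Confluent HEL fibroblasts infected with HCMV (Davis or AD-169) at 100 PFU per well; after 2 h adsorption, residual virus removed and medium with serial compound concentrations added (duplicate wells). Incubated 7 days; EC50 taken as concentration reducing plaque formation by 50%.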

CCRF-CEM = assay: Growth inhibition of human CEM cells after 72 hrs by MTT assay; format: functional, cell-based
HEp-2 = assay: Growth inhibition of Hep2 cells after 72 hrs by MTT assay; format: functional, cell-based; details: Homo sapiens, HEp-2, 72 h; summary of the method: as §1
Human betaherpesvirus 5 [5] = assay: Antiviral activity against human cytomegalovirus AD169 in HEL cells assessed as reduction of plaque formation after 7 days; format: functional, organism-based; details: Human betaherpesvirus 5, AD169, HEL, 168 h; summary of the method: as §2
MIA PaCa-2 = assay: Growth inhibition of MiaPaCa2 cells after 72 hrs by MTT assay; format: functional, cell-based; details: Homo sapiens, MIA PaCa-2, 72 h; summary of the method: as §1
Sindbis virus = assay: Antiviral activity against sindbis virus in Vero cells assessed as reduction of virus plaque formation after 7 days; format: functional, organism-based; details: 168 h
[6] = Cytotoxicity against HEL cells assessed as cell growth after 7 days; format: cell-based; details: human
[7] = Growth inhibition of human Molt4/C8 cells after 72 hrs by MTT assay; format: functional, cell-based; details: MOLT-4, 72 h
[8] = Cytotoxicity against HEL cells assessed as cell morphology after 7 days; format: cell-based; details: human
Summary of the method: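 Uninfected confluent HEL cultures exposed to compounds; MCC recorded as lowest concentration producing a microscopically detectable alteration of normal cell morphology at day 7.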

SMILES | EC50 [1] | IC50 (L1210) | EC50 (Human alphaherpesvirus 3 [2]) | EC50 (Human respirovirus 3) | IC50 (SW-620) | IC50 (HeLa) | IC50 (MCF7) | EC50 (Punta Toro virus) | EC50 (Coxsackievirus B4) | EC50 (Human alphaherpesvirus 3 [3]) | EC50 (Human betaherpesvirus 5 [4]) | IC50 (CCRF-CEM) | EC50 (Human betaherpesvirus 5 [5]) | IC50 (MIA PaCa-2) | EC50 (Sindbis virus) | Activity (WI-38) | IC50 (HEp-2) | CC50 at 168 h [6] | IC50 [7] | MCC at 168 h [8]
COc1cc(CC(O)(c2ccc(F)cc2)c2ccc(F)cc2)nc(OC)n1 | > 40 µM | ≥ 500 µM | > 100 µM | > 40 µM | > 100 µM | > 100 µM | > 100 µM | > 40 µM | > 40 µM | > 100 µM | > 100 µM | > 500 µM | > 100 µM | > 100 µM | > 40 µM | – | > 100 µM | > 100 µM | > 500 µM | > 100 µM
COc1nc(C)c(-c2ccccc2)c(OC)n1 | > 40 µM | 77 µM | > 20 µM | > 40 µM | > 100 µM | 90 µM | > 100 µM | 40 µM | > 40 µM | > 20 µM | > 20 µM | 43 µM | > 20 µM | > 100 µM | > 40 µM | – | > 100 µM | 34 µM | 70 µM | 100 µM
COc1cc(CC(C)(O)Cc2ccccc2F)nc(OC)n1 (centres undefined) | > 130 µM | > 200 µM | > 100 µM | > 130 µM | > 200 µM | > 200 µM | > 200 µM | > 130 µM | > 200 µM | > 100 µM | > 100 µM | 156 µM | > 100 µM | > 200 µM | > 130 µM | – | > 200 µM | > 100 µM | 79 µM | ≥ 100 µM
COc1cc(/C=C(/O)c2ccc(F)cc2)nc(OC)n1 | > 200 µM | > 200 µM | > 20 µM | > 200 µM | ≥ 100 µM | > 100 µM | ≥ 100 µM | > 200 µM | 24 µM | > 100 µM | 38 µM | 192 µM | > 100 µM | > 100 µM | 200 µM | – | > 100 µM | > 100 µM | > 200 µM | > 100 µM

Second part, led by results:

EC50 [1] | IC50 (L1210) | EC50 (Human alphaherpesvirus 3 [2]) | EC50 (Human respirovirus 3) | IC50 (SW-620) | IC50 (HeLa) | IC50 (MCF7) | EC50 (Punta Toro virus) | EC50 (Coxsackievirus B4) | EC50 (Human alphaherpesvirus 3 [3]) | EC50 (Human betaherpesvirus 5 [4]) | IC50 (CCRF-CEM) | EC50 (Human betaherpesvirus 5 [5]) | IC50 (MIA PaCa-2) | EC50 (Sindbis virus) | SMILES | Activity (WI-38) | IC50 (HEp-2) | CC50 at 168 h [6] | IC50 [7] | MCC at 168 h [8]
> 8 µM | 38 µM | > 100 µM | > 8 µM | 1 µM | 18 µM | 8 µM | > 8 µM | > 40 µM | > 100 µM | > 100 µM | 28 µM | > 100 µM | 2 µM | > 8 µM | COc1nc(CBr)c(Br)c(OC)n1 | inactive | 7 µM | 38.7 µM | 97 µM | > 100 µM
> 40 µM | 82 µM | > 20 µM | > 40 µM | 20 µM | 17 µM | > 17 µM | > 40 µM | > 40 µM | > 20 µM | > 0.8 µM | 70 µM | > 0.8 µM | 20 µM | > 40 µM | COc1nc(CC(C)(O)C(F)(F)F)c(-c2ccccc2)c(OC)n1 (centres undefined) | – | 19 µM | 35 µM | 118 µM | 4 µM
200 µM | > 200 µM | > 100 µM | 120 µM | > 100 µM | > 100 µM | > 100 µM | 120 µM | 40 µM | > 100 µM | 59 µM | > 200 µM | > 100 µM | > 100 µM | > 200 µM | COc1cc(CC(C)(O)c2ccc(F)cc2)nc(OC)n1 (centres undefined) | – | > 100 µM | > 100 µM | > 200 µM | > 100 µM
